Test results reported in ChEMBL document CHEMBL1140923, “Discovery of imidazo[1,2-b]thiazole derivatives as novel SIRT1 activators” (J Med Chem, 2009).

Legend:
[1] = AUC in C57BL/6 mouse at 100 mg/kg, po or 10 mg/kg, iv; type: ADME, organism-based; details: plasma
Method in brief: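 Male C57BL/6 mice (18-22 g; 3 per dose group per time point), given 100 mg/kg po as the hydrochloride salt in 2% HPMC + 0.2% DOSS, or 10 mg/kg iv by tail vein in 10% ethanol/40% polyethylene glycol/50% H2O. Plasma was taken at 5, 30, 120 and 360 min after dosing and drug levels were measured.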

[2] = target: T1, Muscarinic acetylcholine receptor M1 (Homo sapiens, UniProt P11229); test: Inhibition of muscarinic M1 receptor
T1 sequence (P11229 whole entry): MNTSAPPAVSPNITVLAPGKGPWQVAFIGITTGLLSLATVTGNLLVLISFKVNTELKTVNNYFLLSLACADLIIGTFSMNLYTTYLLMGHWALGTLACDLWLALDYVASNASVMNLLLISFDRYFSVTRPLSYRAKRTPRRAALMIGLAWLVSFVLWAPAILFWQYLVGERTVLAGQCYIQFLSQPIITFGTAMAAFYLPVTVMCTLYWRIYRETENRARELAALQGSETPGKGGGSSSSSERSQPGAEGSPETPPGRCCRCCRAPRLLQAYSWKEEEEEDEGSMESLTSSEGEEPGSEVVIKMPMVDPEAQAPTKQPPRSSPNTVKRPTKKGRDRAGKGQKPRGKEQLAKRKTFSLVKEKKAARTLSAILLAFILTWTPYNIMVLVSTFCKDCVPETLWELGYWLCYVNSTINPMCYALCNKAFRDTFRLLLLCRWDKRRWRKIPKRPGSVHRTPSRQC

O=C(Nc1ccccc1-c1cn2c(CN3CCNCC3)csc2n1)c1cnc2ccccc2n1
AUC [1]: 7900 ng·h/mL
IC50 [2]: 8.02 µM
